Data: ChEMBL document CHEMBL4393701, “Appendix A. dithioloquinolinethiones as new potential multitargeted antibacterial and antifungal agents: Synthesis, biological evaluation and molecular docking studies” (2019)
≈ marks a conversion by molar mass, not a printed value.

Columns and labels:
[1] = test system: Penicillium cyclopium; assay: Antifungal activity against Penicillium verrucosum var. cyclopium food isolate after 72 hrs by microdilution technique; type: functional
Method in brief: (§1)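 Spores were washed off malt agar with 0.85% saline containing 0.1% Tween 80 and adjusted to about 1.0×10^5 per well. Compounds in 5% DMSO were serially diluted (0.001-1.0 mg/ml) in malt broth with inoculum. Plates were shaken at 160 rpm for 72 h at 28 °C. MIC is the lowest concentration without visible growth under a binocular microscope. Three independent experiments in duplicate.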

[2] = test system: Pseudomonas aeruginosa; assay: Antibacterial activity against Pseudomonas aeruginosa ATCC 27853 after 24 hrs by iodonitrotetrazolium chloride dye based microdilution method; type: functional; details: ATCC 27853, 24 h
Method in brief: (§2)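 Fresh overnight cultures adjusted spectrophotometrically to 1×10^5 CFU/mL, giving 1.0×10^4 CFU per well in tryptic soy broth. Compounds were dissolved in 5% DMSO and tested at 0.001-1.0 mg/ml by serial dilution; 5% DMSO was the negative control. After 24 h at 37 °C, 0.2 mg/mL INT solution was added for 30 min at 37 °C and OD read at 655 nm. MIC is the lowest concentration giving significant growth inhibition versus the positive control. Duplicates, repeated three times.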

[3] = test system: Salmonella typhimurium; assay: Antibacterial activity against Salmonella typhimurium ATCC 13311 after 24 hrs by iodonitrotetrazolium chloride dye based microdilution method; type: functional, Salmonella enterica subsp. enterica serovar Typhimurium; details: Salmonella enterica, ATCC 13311, 24 h; method in brief: as §2
[4] = test system: Pseudomonas aeruginosa; assay: Bactericidal activity against Pseudomonas aeruginosa ATCC 27853 incubated for 24 hrs followed by re-plating on tryptic soy broth; type: functional; details: ATCC 27853, 24 h
Method in brief: (§3)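 Bacteria were grown in tryptic soy broth, 1.0×10^4 CFU per well, with compounds in 5% DMSO at 0.001-1.0 mg/ml for 24 h at 37 °C. Then 10 µL was subcultured into fresh TSB. MBC is the lowest concentration showing no growth after subculture, taken as 99.5% kill of the original inoculum. Duplicates, repeated three times.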

[5] = test system: Aspergillus versicolor; assay: Antifungal activity against Aspergillus versicolor ATCC 11730 after 72 hrs by microdilution method; type: functional; details: ATCC 11730, 72 h; method in brief: as §1
[6] = test system: Aspergillus ochraceus; assay: Antifungal activity against Aspergillus ochraceus ATCC 12066 after 72 hrs by microdilution technique; type: functional; details: ATCC 12066, 72 h; method in brief: as §1
[7] = test system: Staphylococcus aureus; assay: Bactericidal activity against Staphylococcus aureus ATCC 6538 incubated for 24 hrs followed by re-plating on tryptic soy broth; type: functional; details: ATCC 6538, 24 h; method in brief: as §3
[8] = test system: Listeria monocytogenes; assay: Antibacterial activity against Listeria monocytogenes NCTC 7973 after 24 hrs by iodonitrotetrazolium chloride dye based microdilution method; type: functional; details: NCTC 7973, 24 h; method in brief: as §2
[9] = test system: Salmonella typhimurium; assay: Bactericidal activity against Salmonella typhimurium ATCC 13311 incubated for 24 hrs followed by re-plating on tryptic soy broth; type: functional, Salmonella enterica subsp. enterica serovar Typhimurium; details: Salmonella enterica, ATCC 13311, 24 h; method in brief: as §3
[10] = test system: Aspergillus fumigatus; assay: Antifungal activity against Aspergillus fumigatus ATCC 1022 after 72 hrs by microdilution technique; type: functional; details: ATCC 1022, 72 h; method in brief: as §1
[11] = test system: Enterobacter cloacae; assay: Bactericidal activity against Enterobacter cloacae incubated for 24 hrs followed by re-plating on tryptic soy broth; type: functional; method in brief: as §3
[12] = test system: Aspergillus niger; assay: Antifungal activity against Aspergillus niger ATCC 6275 after 72 hrs by microdilution technique; type: functional; details: ATCC 6275, 72 h; method in brief: as §1
[13] = test system: Trichoderma viride; assay: Fungicidal activity against Trichoderma viride IAM 5061 incubated for 72 hrs followed by sub-culturing on broth malt medium and measured after 72 hrs; type: functional; details: IAM 5061, 72 h
Method in brief: (§4)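 After 72 h exposure in malt broth, 2 µL from test wells was subcultured into wells holding 100 µL broth and incubated a further 72 h at 28 °C. MFC is the lowest concentration with no visible growth, taken as 99.5% kill of the original inoculum. Three independent experiments in duplicate.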

[14] = test system: Escherichia coli; assay: Bactericidal activity against Escherichia coli ATCC 35210 incubated for 24 hrs followed by re-plating on tryptic soy broth; type: functional; details: ATCC 35210, 24 h; method in brief: as §3
[15] = test system: Micrococcus flavus; assay: Antibacterial activity against Micrococcus flavus ATCC 10240 after 24 hrs by iodonitrotetrazolium chloride dye based microdilution method; type: functional; details: ATCC 10240, 24 h; method in brief: as §2
[16] = test system: Micrococcus flavus; assay: Bactericidal activity against Micrococcus flavus ATCC 10240 incubated for 24 hrs followed by re-plating on tryptic soy broth; type: functional; details: ATCC 10240, 24 h; method in brief: as §3
[17] = test system: Staphylococcus aureus; assay: Antibacterial activity against Staphylococcus aureus ATCC 6538 after 24 hrs by iodonitrotetrazolium chloride dye based microdilution method; type: functional; details: ATCC 6538, 24 h; method in brief: as §2
[18] = Fungicidal activity against Penicillium funiculosum ATCC 36839 incubated for 72 hrs followed by sub-culturing on broth malt medium and measured after 72 hrs; type: functional; details: Talaromyces pinophilus, ATCC 36839, 72 h; method in brief: as §4
[19] = Antifungal activity against Penicillium funiculosum ATCC 36839 after 72 hrs by microdilution technique; type: functional; details: Talaromyces pinophilus, ATCC 36839, 72 h; method in brief: as §1
[20] = test system: Listeria monocytogenes; assay: Bactericidal activity against Listeria monocytogenes NCTC 7973 incubated for 24 hrs followed by re-plating on tryptic soy broth; type: functional; details: NCTC 7973, 24 h; method in brief: as §3
[21] = test system: Bacillus cereus; assay: Bactericidal activity against Bacillus cereus clinical isolate incubated for 24 hrs followed by re-plating on tryptic soy broth; type: functional; method in brief: as §3
[22] = test system: Penicillium cyclopium; assay: Fungicidal activity against Penicillium verrucosum var. cyclopium food isolate incubated for 72 hrs followed by sub-culturing on broth malt medium and measured after 72 hrs; type: functional; method in brief: as §4
[23] = test system: Penicillium ochrochloron; assay: Fungicidal activity against Penicillium ochrochloron ATCC 9112 incubated for 72 hrs followed by sub-culturing on broth malt medium and measured after 72 hrs; type: functional; details: ATCC 9112, 72 h; method in brief: as §4
[24] = test system: Aspergillus fumigatus; assay: Fungicidal activity against Aspergillus fumigatus ATCC 1022 incubated for 72 hrs followed by sub-culturing on broth malt medium and measured after 72 hrs; type: functional; details: ATCC 1022, 72 h; method in brief: as §4
[25] = test system: Escherichia coli; assay: Antibacterial activity against Escherichia coli ATCC 35210 after 24 hrs by iodonitrotetrazolium chloride dye based microdilution method; type: functional; details: ATCC 35210, 24 h; method in brief: as §2
[26] = test system: Trichoderma viride; assay: Antifungal activity against Trichoderma viride IAM 5061 after 72 hrs by microdilution technique; type: functional; details: IAM 5061, 72 h; method in brief: as §1
[27] = test system: Aspergillus ochraceus; assay: Fungicidal activity against Aspergillus ochraceus ATCC 12066 incubated for 72 hrs followed by sub-culturing on broth malt medium and measured after 72 hrs; type: functional; details: ATCC 12066, 72 h; method in brief: as §4
[28] = test system: Penicillium ochrochloron; assay: Antifungal activity against Penicillium ochrochloron ATCC 9112 after 72 hrs by microdilution technique; type: functional; details: ATCC 9112, 72 h; method in brief: as §1
[29] = test system: Enterobacter cloacae; assay: Antibacterial activity against Enterobacter cloacae clinical isolate after 24 hrs by iodonitrotetrazolium chloride dye based microdilution method; type: functional; method in brief: as §2
[30] = test system: Aspergillus versicolor; assay: Fungicidal activity against Aspergillus versicolor ATCC 11730 incubated for 72 hrs followed by sub-culturing on broth malt medium and measured after 72 hrs; type: functional; details: ATCC 11730, 72 h; method in brief: as §4
[31] = test system: Bacillus cereus; assay: Antibacterial activity against Bacillus cereus clinical isolate after 24 hrs by iodonitrotetrazolium chloride dye based microdilution assay; type: functional; method in brief: as §2
[32] = test system: Aspergillus niger; assay: Fungicidal activity against Aspergillus niger ATCC 6275 incubated for 72 hrs followed by sub-culturing on broth malt medium and measured after 72 hrs; type: functional; details: ATCC 6275, 72 h; method in brief: as §4

MIC [2] | MIC [3] | MIC [8] | MIC [15] | MIC [17] | Compound | MIC [1] | MBC [4] | MIC [5] | MIC [6] | MBC [7] | MBC [9] | MIC [10] | MBC [11] | MIC [12] | MFC [13] | MBC [14] | MBC [16] | MFC [18] | MIC [19] | MBC [20] | other results
0.3 µM (≈ 0.115 µg/mL) | 0.3 µM (≈ 0.115 µg/mL) | 0.3 µM (≈ 0.115 µg/mL) | 12.1 µM (≈ 4.65 µg/mL) | 0.3 µM (≈ 0.115 µg/mL) | Cc1ccc2c(c1)-c1c(ssc1=S)C(C)(C)N2C(=O)c1cccnc1 | 7.8 ×10⁻² mM | 0.6 µM (≈ 0.231 µg/mL) | 7.8 ×10⁻² mM | 14.6 ×10⁻² mM | 0.6 µM (≈ 0.231 µg/mL) | 0.6 µM (≈ 0.231 µg/mL) | 7.8 ×10⁻² mM | 0.6 µM (≈ 0.231 µg/mL) | 1.56 ×10⁻² mM | 2.08 ×10⁻² mM | 0.6 µM (≈ 0.231 µg/mL) | 0.6 µM (≈ 0.231 µg/mL) | 31.2 ×10⁻² mM | 15.6 ×10⁻² mM | 0.6 µM (≈ 0.231 µg/mL) | MBC [21]: 0.6 µM (≈ 0.231 µg/mL); MFC [22]: 15.6 ×10⁻² mM; MFC [23]: 15.6 ×10⁻² mM; MFC [24]: 15.6 ×10⁻² mM; MIC [25]: 12.1 µM (≈ 4.65 µg/mL); MIC [26]: 1.04 ×10⁻² mM; MFC [27]: 31.2 ×10⁻² mM; MIC [28]: 7.8 ×10⁻² mM; MIC [29]: 0.3 µM (≈ 0.115 µg/mL); MFC [30]: 15.6 ×10⁻² mM; MIC [31]: 12.1 µM (≈ 4.65 µg/mL); MFC [32]: 7.8 ×10⁻² mM
372 µM (≈ 130 µg/mL) | 248 µM (≈ 86.7 µg/mL) | 372 µM (≈ 130 µg/mL) | 248 µM (≈ 86.7 µg/mL) | 248 µM (≈ 86.7 µg/mL) | CC1(C)S[C@@H]2[C@H](NC(=O)[C@H](N)c3ccccc3)C(=O)N2[C@H]1C(=O)O [AMPICILLIN] |  | 492 µM (≈ 172 µg/mL) |  |  | 372 µM (≈ 130 µg/mL) | 380 µM (≈ 133 µg/mL) |  | 1240 µM (≈ 433 µg/mL) |  |  | 1240 µM (≈ 433 µg/mL) | 372 µM (≈ 130 µg/mL) |  |  | 744 µM (≈ 260 µg/mL) | MBC [21]: 372 µM (≈ 130 µg/mL); MIC [25]: 744 µM (≈ 260 µg/mL); MIC [29]: 744 µM (≈ 260 µg/mL); MIC [31]: 248 µM (≈ 86.7 µg/mL)
 |  |  |  |  | c1ccc(-c2ccc(C(c3ccccc3)n3ccnc3)cc2)cc1 (stereo unspecified) [BIFONAZOLE] | 48 ×10⁻² mM |  | 48 ×10⁻² mM | 48 ×10⁻² mM |  |  | 48 ×10⁻² mM |  | 48 ×10⁻² mM | 80 ×10⁻² mM |  |  | 64 ×10⁻² mM | 48 ×10⁻² mM |  | MFC [22]: 64 ×10⁻² mM; MFC [23]: 80 ×10⁻² mM; MFC [24]: 64 ×10⁻² mM; MIC [26]: 64 ×10⁻² mM; MFC [27]: 80 ×10⁻² mM; MIC [28]: 64 ×10⁻² mM; MFC [30]: 64 ×10⁻² mM; MFC [32]: 64 ×10⁻² mM
 |  |  |  |  | CC(=O)N1CCN(c2ccc(OCC3COC(Cn4ccnc4)(c4ccc(Cl)cc4Cl)O3)cc2)CC1 (stereo unspecified) [KETOCONAZOLE] | 38 ×10⁻² mM |  | 285 ×10⁻² mM | 38 ×10⁻² mM |  |  | 38 ×10⁻² mM |  | 38 ×10⁻² mM | 570 ×10⁻² mM |  |  | 380 ×10⁻² mM | 380 ×10⁻² mM |  | MFC [22]: 57 ×10⁻² mM; MFC [23]: 95 ×10⁻² mM; MFC [24]: 95 ×10⁻² mM; MIC [26]: 475 ×10⁻² mM; MFC [27]: 95 ×10⁻² mM; MIC [28]: 38 ×10⁻² mM; MFC [30]: 380 ×10⁻² mM; MFC [32]: 95 ×10⁻² mM
172 µM (≈ 100 µg/mL) | 43 µM (≈ 25 µg/mL) | 258 µM (≈ 150 µg/mL) | 86 µM (≈ 50 µg/mL) | 172 µM (≈ 100 µg/mL) | CN[C@@H]1[C@H](O[C@H]2[C@H](O[C@H]3[C@H](O)[C@@H](O)[C@H](N=C(N)N)[C@@H](O)[C@@H]3N=C(N)N)O[C@@H](C)[C@]2(O)C=O)O[C@@H](CO)[C@H](O)[C@H]1O [STREPTOMYCIN] |  | 344 µM (≈ 200 µg/mL) |  |  | 344 µM (≈ 200 µg/mL) | 86 µM (≈ 50 µg/mL) |  | 344 µM (≈ 200 µg/mL) |  |  | 344 µM (≈ 200 µg/mL) | 172 µM (≈ 100 µg/mL) |  |  | 516 µM (≈ 300 µg/mL) | MBC [21]: 86 µM (≈ 50 µg/mL); MIC [25]: 270 µM (≈ 157 µg/mL); MIC [29]: 270 µM (≈ 157 µg/mL); MIC [31]: 43 µM (≈ 25 µg/mL)
